Assay results taken from article PMC2614345 (Toxicology and applied pharmacology, 2008).
Where two headings read alike, the source gives them in different places.

How the values were obtained:
[1] = Biliary excretion of DAPM metabolites; type: in vivo, Sprague Dawley rats; conditions: for biliary excretion, male compared to female rats: AUC analysis, 25 and 50 mg/kg DAPM; for AUC for DAPM metabolite elimination in the bile, Females: female rats; for AUC for DAPM metabolite elimination in the bile, Females / AUC for DAPM metabolite elimination in the bile, Males: bile collected 6 h, mean ± SEM, n=4–6; for AUC for DAPM metabolite elimination in the bile, Males: male rats
Procedure, shortened: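 Sprague Dawley rats of both sexes (12–15 wk) under pentobarbital, with biliary, duodenal and peritoneal cannulas and duodenal taurocholate infusion; 1 h basal bile. Gavage of [14C]-test compound, 25 or 50 mg/kg in 35% ethanol, 2 mL/kg. Bile taken for 6 h in 15-min fractions, deproteinized, then C18 HPLC with UV 254 nm and radioisotope detection. Per-rat nmol-versus-time AUC; group mean ± SEM, n=4–6; two-way ANOVA.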

rats = conditions: ref Dugas et al., 2001, cited from earlier work
[2] = 25 mg/kg DAPM, ref Dugas et al., 2001, cited from earlier work

Nc1ccc(Cc2ccc(N)cc2)cc1 [DAPM, 4,4’-Methylenedianiline]
biliary excretion, male compared to female rats [1]: biliary excretion in males was likewise greater than that in female rats
AUC for DAPM metabolite elimination in the bile, Females ([1]; DAPM 25 mg/kg by gavage): 29 ± 14 nmol·h
AUC for DAPM metabolite elimination in the bile, Females ([1]; DAPM 50 mg/kg by gavage): 67 ± 31 nmol·h
AUC for DAPM metabolite elimination in the bile, Males ([1]; DAPM 25 mg/kg by gavage): 155 ± 22 nmol·h
AUC for DAPM metabolite elimination in the bile, Males ([1]; DAPM 50 mg/kg by gavage): 176 ± 74 nmol·h
threshold dose for observing injury (rats; female rats): 25 mg/kg
threshold dose for observing injury (rats; male rats): 50 mg/kg
maximum rate of biliary excretion of metabolite ([2]; female rats, maximum at 45 min): ~ 9 µg/min*kg
maximum rate of biliary excretion of metabolite ([2]; male rats, maximum at 15 min): ~ 18 µg/min*kg

CC(=O)Nc1ccc(Cc2ccc(N)cc2)cc1 [Metabolite M5, N-acetyl-DAPM]
biliary excretion, male compared to female rats [1]: greater in male compared to female rats
AUC for DAPM metabolite elimination in the bile, Females ([1]; DAPM 25 mg/kg by gavage): 39 ± 13 nmol·h
AUC for DAPM metabolite elimination in the bile, Females ([1]; DAPM 50 mg/kg by gavage): 132 ± 70 nmol·h
AUC for DAPM metabolite elimination in the bile, Males ([1]; DAPM 25 mg/kg by gavage): 175 ± 11 nmol·h
AUC for DAPM metabolite elimination in the bile, Males ([1]; DAPM 50 mg/kg by gavage): 259 ± 86 nmol·h
